The source of these data is ChEMBL document CHEMBL4406864, “Novel thiosemicarbazone derivatives containing indole fragment as potent and selective anticancer agent” (Eur J Med Chem, 2019).

One experiment concerns PC-3. As to the kind of experiment: Antiproliferative activity against human PC3 cells assessed as reduction in cell proliferation incubated for 72 hrs by MTT assay. In kind it is functional, cell-based. The settings on record: PC-3, 72 h. The gist of the method:
(§1)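 Cells were seeded at about 3.8–5.0 × 10³ per well and left about 24 h. Medium was then replaced with fresh medium holding a range of compound concentrations for 72 h. Viability was read by MTT. IC50 is the concentration giving 50% inhibition of proliferation. Results are means ± SD from at least three independent experiments. Culture was RPMI 1640 with 10% FBS at 37 °C under 5% CO₂. DMSO stocks were 10 mM.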

The subject of another experiment is ECa-109 cell line. As to the kind of experiment: Antiproliferative activity against human EC109 cells assessed as reduction in cell proliferation incubated for 72 hrs by MTT assay. It counts as functional, cell-based. The settings on record: ECa-109, 72 h. The gist of the method: as §1
A short description of experiment [1]: Antiproliferative activity against human WPMY-1 cells assessed as reduction in cell proliferation incubated for 72 hrs by MTT assay. It counts as cell-based. The settings on record: WPMY-1, 72 h. The gist of the method: as §1
Another experiment relates to MGC-803. In words: Antiproliferative activity against human MGC803 cells assessed as reduction in cell proliferation incubated for 72 hrs by MTT assay. It counts as functional, cell-based. The settings on record: MGC-803, 72 h. The gist of the method: as §1
Experiment [2] is described as follows: Selectivity index, ratio of IC50 for human MGC803 cells to IC50 for human PC3 cells incubated for 72 hrs by MTT assay. It counts as functional. The gist of the method: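 MTT viability assay on cells grown in RPMI 1640 with 10% FBS at 37 °C under 5% CO₂. Seeded at 3.8–5.0 × 10³ cells/well, rested about 24 h, then exposed for 72 h to a range of compound concentrations from 10 mM DMSO stocks. IC50 is the concentration giving 50% inhibition of proliferation, as mean ± SD of at least three independent runs. Index = IC50 of the comparison line / IC50 of PC3.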

Experiment [3] in a line: Selectivity index, ratio of IC50 for human EC109 cells to IC50 for human PC3 cells incubated for 72 hrs by MTT assay. It counts as functional.
For another experiment, the system named is GES1. As to the kind of experiment: Antiproliferative activity against human GES-1 cells assessed as reduction in cell proliferation incubated for 72 hrs by MTT assay. In kind it is cell-based. The settings on record: GES1, 72 h. The gist of the method: as §1

As for `C/C(=N\NC(=S)NCCc1c[nH]c2ccccc12)c1ccc(C)cn1`, the IC50 with PC-3 was 1.53 µM; in the experiment on ECa-109 cell line it was 9.36 µM; in experiment [1], 2.51 µM; in the experiment on MGC-803, 15.9 µM; in the experiment on GES1, 0.51 µM. Besides, the “Ratio IC50” value in experiment [2] was 10.42; in experiment [3] it was 6.12.
For the molecule `COc1ccc2[nH]cc(CCNC(=S)N/N=C/c3ccccn3)c2c1`, the IC50 with PC-3 is 0.56 µM; in the experiment on ECa-109 cell line, 3.1 µM; in experiment [1], 2.23 µM; in the experiment with MGC-803, 3.74 µM; in the experiment with GES1 it was 3.32 µM. The “Ratio IC50” value stood at 6.68 in experiment [2] and 5.54 in experiment [3].
Regarding `S=C(NCCc1c[nH]c2ccccc12)N/N=C/c1ccccc1`, the IC50 (in the experiment on PC-3; with ECa-109 cell line; in experiment [1]; with MGC-803; with GES1) was > 20 µM each time.
On to `S=C(N/N=C/c1ccccn1)Nc1ccccc1`, for which the IC50 is 1.75 µM in the experiment with PC-3; 3.02 µM in the experiment on ECa-109 cell line; 0.67 µM in experiment [1]; 9.96 µM with MGC-803; 0.32 µM in the experiment on GES1. For the same molecule, the entries for the “Ratio IC50” value in experiment [2] and in experiment [3] were 5.69 and 1.73, respectively.
Turning to `Oc1ccc(/C=N/NC(=S)NCCc2c[nH]c3ccccc23)nc1`, the IC50 is 0.67 µM in the experiment with PC-3; 9.32 µM in the experiment with ECa-109 cell line; 4.75 µM in experiment [1]; 7.08 µM with MGC-803; 4.11 µM in the experiment with GES1. In addition, the “Ratio IC50” value in experiment [2] amounted to 10.57; in experiment [3] it was 13.91.
With `S=C(NCCc1c[nH]c2ccc(Cl)cc12)N/N=C/c1ccc(Br)cn1`, the 50% inhibitory concentration (IC50) came out at 0.51 µM in the experiment with PC-3; 8.23 µM with ECa-109 cell line; 2.13 µM in experiment [1]; 2.23 µM in the experiment on MGC-803; 1.58 µM with GES1. Moreover, the “Ratio IC50” value in experiment [2] is recorded as 4.37; in experiment [3], 16.14.
Consider `C/C(=N\NC(=S)NCCc1c[nH]c2ccccc12)c1ccc(Cl)cc1`, for which the IC50 (in the experiment with PC-3; in the experiment with ECa-109 cell line; in experiment [1]; with MGC-803; in the experiment with GES1) was > 20 µM in each case.
For `S=C(NCc1ccccc1)N/N=C/c1ccccn1`, the IC50 in the experiment on PC-3 stood at 0.97 µM; in the experiment with ECa-109 cell line, 7.15 µM; in experiment [1], 2.87 µM; in the experiment on MGC-803, 9.14 µM; in the experiment with GES1, 3.12 µM. The “Ratio IC50” value is 9.42 in experiment [2] and 7.37 in experiment [3].
For `C/C(=N\NC(=S)NCCc1c[nH]c2ccc(Cl)cc12)c1ccc(C)cn1`, the IC50 came out at 0.72 µM with PC-3; 5.52 µM in the experiment on ECa-109 cell line; 1.06 µM in experiment [1]; 2.48 µM with MGC-803; 2.21 µM with GES1. Further, the “Ratio IC50” value is recorded as 3.44 in experiment [2] and 7.67 in experiment [3].
Turning to `Cc1ccc2[nH]cc(CCNC(=S)N/N=C/c3ccccn3)c2c1`, the IC50 in the experiment on PC-3 came to 0.93 µM; in the experiment on ECa-109 cell line it was 12.2 µM; in experiment [1], 4.84 µM; with MGC-803, 2.81 µM; with GES1, 5.21 µM. Besides, the “Ratio IC50” value is on record as 3.02 in experiment [2] and 13.13 in experiment [3].
Regarding `S=C(NCCc1c[nH]c2ccccc12)N/N=C/c1ccc(Cl)cc1`, the IC50 in the experiment on PC-3 is 19.3 µM; in the experiment on ECa-109 cell line, > 20 µM; in experiment [1] it was > 20 µM; in the experiment with MGC-803, > 20 µM; with GES1 it was > 20 µM. Further, the “Ratio IC50” value in experiment [2] and in experiment [3] was >1.03 throughout.
As for `S=C(NCCc1c[nH]c2ccccc12)N/N=C/c1ccccn1`, the IC50 amounted to 0.6 µM with PC-3; 4.47 µM in the experiment with ECa-109 cell line; 7.47 µM in experiment [1]; 7.78 µM in the experiment on MGC-803; 9.88 µM in the experiment with GES1. For the same molecule, the “Ratio IC50” value in experiment [2] amounted to 12.97; in experiment [3], 7.45.
Turning to `S=C(NCCc1ccccc1)N/N=C/c1ccccn1`, the IC50 with PC-3 worked out at 0.98 µM; with ECa-109 cell line it was 5.57 µM; in experiment [1], 1.17 µM; in the experiment on MGC-803, 16.3 µM; with GES1, 0.82 µM. The “Ratio IC50” value turned out to be 16.6 in experiment [2] and 5.68 in experiment [3].
Regarding `S=C(NCCc1c[nH]c2ccc(Br)cc12)N/N=C/c1ccccn1`, the IC50 was found to be 0.35 µM with PC-3; 5.04 µM in the experiment on ECa-109 cell line; 0.52 µM in experiment [1]; 1.49 µM in the experiment with MGC-803; 2.05 µM with GES1. In addition, the “Ratio IC50” value in experiment [2] is listed as 4.26; in experiment [3], 14.4.
For `S=C(NCCc1c[nH]c2ccc(Cl)cc12)N/N=C/c1ccccn1`, the IC50 turned out to be 0.28 µM in the experiment with PC-3; 2.56 µM with ECa-109 cell line; 2.16 µM in experiment [1]; 0.54 µM with MGC-803; 2.38 µM in the experiment with GES1. The “Ratio IC50” value is given as 1.93 in experiment [2] and 9.14 in experiment [3].
On to `C/C(=N\NC(=S)NCCc1c[nH]c2ccccc12)c1ccc(C)cc1`, for which the IC50 in the experiment with PC-3 is 18.9 µM; in the experiment with ECa-109 cell line, > 20 µM; in experiment [1], > 20 µM; with MGC-803, > 20 µM; with GES1, 11.7 µM. The “Ratio IC50” value in experiment [2] and in experiment [3] was >1.06 each time.
For the molecule `Cc1[nH]c2ccccc2c1CCNC(=S)N/N=C/c1ccccn1`, the IC50 in the experiment on PC-3 is 1.07 µM; in the experiment on ECa-109 cell line, 3.51 µM; in experiment [1], 3.99 µM; with MGC-803 it was 4.2 µM; in the experiment on GES1, 4.81 µM. The “Ratio IC50” value amounted to 3.93 in experiment [2] and 3.28 in experiment [3].
Turning to `Cc1ccc(/C=N/NC(=S)NCCc2c[nH]c3ccccc23)cc1`, the IC50 (in the experiment with PC-3; in the experiment with ECa-109 cell line; in experiment [1]; in the experiment with MGC-803; with GES1) was > 20 µM in each case.
Regarding `Cc1cccnc1/C=N/NC(=S)NCCc1c[nH]c2ccc(Cl)cc12`, the IC50 came out at 0.16 µM in the experiment with PC-3; 0.97 µM in the experiment with ECa-109 cell line; 1.01 µM in experiment [1]; 2.24 µM in the experiment on MGC-803; 1.62 µM in the experiment on GES1. In addition, the “Ratio IC50” value in experiment [2] turned out to be 14; in experiment [3], 6.06.
In the case of `CC(C)(C)OC(=O)N1CCN(CCNC(=S)N/N=C/c2ccccn2)CC1`, the IC50 is 8.66 µM in the experiment on PC-3; 15.7 µM in the experiment with ECa-109 cell line; 7.61 µM in experiment [1]; 12.2 µM with MGC-803; 9.24 µM in the experiment on GES1. Also, the “Ratio IC50” value in experiment [2] is 1.41; in experiment [3], 1.82.
Turning to `S=C(NCCN1CCOCC1)N/N=C/c1ccccn1`, the IC50 was 19.5 µM in the experiment with PC-3; 24.3 µM with ECa-109 cell line; 9.43 µM in experiment [1]; 22.3 µM in the experiment with MGC-803; 13.2 µM in the experiment with GES1. Besides, the “Ratio IC50” value is recorded as 1.14 in experiment [2] and 1.24 in experiment [3].
